Data taken from ChEMBL document CHEMBL1131301, “Tyrosine kinase inhibitors. 14. Structure-activity relationships for methylamino-substituted derivatives of 4-[(3-bromophenyl)amino]-6-(methylamino)-pyrido[3,4-d]pyrimidine (PD 158780), a potent and specific inhibitor of the tyrosine kinase activity of receptors for the EGF family of growth factors” (J Med Chem, 1998).
pIC50: −log10 of the molar value. In brackets after ≈: the same amount, converted by molar mass.

Columns and labels:
[1] = molecular target: T1, Epidermal growth factor receptor (Homo sapiens, UniProt P00533); test: Inhibition of EGF-dependent autophosphorylation of EGF-R in A431 cells
[2] = molecular target: T1, Epidermal growth factor receptor; test: Inhibition of autophosphorylation of epidermal growth factor receptor in A431 cells in culture
[3] = Aqueous solubility ([…] degree C); assay type: physicochemical
[4] = molecular target: T1, Epidermal growth factor receptor; test: (§1) Inhibition of tyrosine/glutamic acid copolymer phosphorylation by epidermal growth factor receptor prepared of human A431
[5] = molecular target: T1, Epidermal growth factor receptor; test: as §1; remark: listed apart in the source
[6] = molecular target: Fibroblast growth factor receptor (Homo sapiens, UniProt P22607+P11362+P22455+P21802); test: Inhibition of fibroblast growth factor receptor(FGFR); assay type: protein assay
[7] = molecular target: Insulin receptor (Homo sapiens, UniProt P06213); test: Inhibition of insulin receptor(IR)
[8] = molecular target: Receptor tyrosine-protein kinase erbB-2 (Homo sapiens, UniProt P04626); test: Inhibition of heregulin-dependent autophosphorylation of ErbB2 receptor in MDA-MB-453 cells; assay type: functional, cell-based
[9] = test system: Mus musculus; test: Difference in days for treated (T) and control (C) EGFR tumor fragments to reach 750 mg in mice at 200 mg/kg peroral dose, administration days 1-15; assay type: functional; details: route oral
[10] = test system: Mus musculus; test: Difference in days for treated (T) and control (C) EGFR tumor fragments to reach 750 mg in mice at 25 mg/kg ip dose, administration days 1-15; assay type: functional; details: route intraperitoneal
[11] = test system: A-431; test: Ratio of treated and control A431 median tumor mass*100% in mice at 25 mg/kg peroral dose, days 7-21 administration; assay type: functional; details: route intraperitoneal, in the assay text read “intraperitoneal” for “peroral”
Summary of the method: (§2)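 Nude mice (NCr nu/nu, 18-22 g) were randomized and implanted sc with tumor fragments in the right axilla on day 0. Tumor lines were A431 epidermoid, NIH 3T3 fibroblasts transfected with human EGFR, and MCF-7 breast. Dosing was ip or oral, by average cage weight, with 6 mice/dose group. Vehicle was 6% dimethylacetamide/94% 50 mM sodium lactate pH 4.0 (suspension), or isethionate salt in water.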

[12] = test system: Mus musculus; test: Ratio of treated and control EGFR median tumor mass*100% in mice at 200 mg/kg peroral dose, days 1-15 administration; assay type: functional; details: route oral; summary of the method: as §2
[13] = test system: Mus musculus; test: Ratio of treated and control EGFR median tumor mass*100% in mice at 25 mg/kg ip dose, days 1-15 administration; assay type: functional; details: route intraperitoneal; summary of the method: as §2
[14] = test system: Mus musculus; test: Net reduction in EGFR tumor burden between the first and last treatments in mice at 200 mg/kg peroral dose, days 1-15 administration; assay type: functional; details: route oral
Summary of the method: (§3)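 NCr nu/nu nude mice (18-22 g) were randomized and implanted sc with A431 epidermoid, human-EGFR-transfected NIH 3T3 fibroblast, or MCF-7 breast tumor fragments in the right axilla on day 0. Dosing was ip or oral, by average cage weight, with 6 mice per dose group. Log net cell kill is the net reduction in tumor burden between the first and last treatments.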

[15] = test system: Mus musculus; test: Net reduction in EGFR tumor burden between the first and last treatments in mice at 25 mg/kg ip dose, days 1-15 administration; assay type: functional; details: route intraperitoneal; summary of the method: as §3
[16] = test system: A-431; test: Net reduction in A431 tumor burden between the first and last treatments in mice at 25 mg/kg ip dose, days 7-21 administration; assay type: functional; details: route intraperitoneal; summary of the method: as §3
[17] = test system: A-431; test: Weight change in A431 tumor bearing mice at 25 mg/kg ip dose, days 7-21 administration; assay type: functional; details: route intraperitoneal
[18] = test system: Mus musculus; test: Weight change of EGFR tumor bearing mice at 200 mg/kg peroral dose, days 1-15 administration; assay type: functional, organism-based; design: dose 200 mg/kg
[19] = Inhibition of Platelet-derived growth factor receptor (PDGFR)
[20] = molecular target: Proto-oncogene tyrosine-protein kinase Src (Homo sapiens, UniProt P12931); test: Inhibition of c-Src tyrosine kinase
[21] = test system: Mus musculus; test: Weight change of EGFR tumor bearing mice at 25 mg/kg ip dose, days 1-15 administration; details: route intraperitoneal
[22] = test system: A-431; test: Difference in days for treated (T) and control (C) A431 tumor fragments to reach 750 mg in mice at 25 mg/kg intraperitoneal dose, administration days 7-21
[23] = molecular target: T1, Epidermal growth factor receptor; test: Inhibit of phosphorylation of a tyrosine/glutamic acid copolymer by epidermal growth factor receptor prepared from human A431 carcinoma cell vesicles by immunoaffinity chromatography.
[24] = test system: SK-OV-3; test: Difference in days for treated (T) and control (C) SKOV-3 tumor fragments to reach 750 mg in mice at 25 mg/kg ip dose, administration days 10-14,17-21,24-28; assay type: functional; details: route intraperitoneal
[25] = test system: Mus musculus; test: Difference in days for treated (T) and control (C) EGFR tumor fragments to reach 750 mg in mice at 400 mg/kg peroral dose, administration days 1-15; assay type: functional; details: route oral
[26] = test system: MCF7; test: Difference in days for treated (T) and control (C) MCF-7 tumor fragments to reach 750 mg in mice at 25 mg/kg ip dose, administration days 1-15; assay type: functional; details: route intraperitoneal
[27] = test system: A-431; test: Ratio of treated and control A431 median tumor mass*100% in mice at 12 mg/kg peroral dose, days 7-21 administration; assay type: functional; details: route intraperitoneal, in the assay text read “intraperitoneal” for “peroral”; summary of the method: as §2
[28] = test system: A-431; test: Ratio of treated and control A431 median tumor mass*100% in mice at 25 mg/kg peroral dose, days 13-26 administration; assay type: functional, Mus musculus; details: route intraperitoneal, in the assay text read “intraperitoneal” for “peroral”; summary of the method: as §2
[29] = test system: Mus musculus; test: Ratio of treated and control EGFR median tumor mass*100% in mice at 400 mg/kg peroral dose, days 1-15 administration; assay type: functional; details: route oral; summary of the method: as §2
[30] = test system: MCF7; test: Ratio of treated and control MCF-7 median tumor mass*100% in mice at 25 mg/kg ip dose, days 1-15 administration; assay type: functional; details: route intraperitoneal; summary of the method: as §2
[31] = test system: SK-OV-3; test: Ratio of treated and control SKOV-3 median tumor mass*100% in mice at 25 mg/kg ip dose, days 10-14,17-21,24-28 administration; assay type: functional; details: route intraperitoneal
[32] = test system: Mus musculus; test: Net reduction in EGFR tumor burden between the first and last treatments in mice at 400 mg/kg peroral dose, days 1-15 administration; assay type: functional; details: route oral; summary of the method: as §3
[33] = test system: MCF7; test: Net reduction in MCF-7 tumor burden between the first and last treatments in mice at 25 mg/kg ip dose, days 1-15 administration; assay type: functional; details: route intraperitoneal; summary of the method: as §3
[34] = test system: A-431; test: Difference in days for treated (T) and control (C) A431 tumor fragments to reach 750 mg in mice at 12 mg/kg peroral dose, administration days 7-21; assay type: functional; details: route intraperitoneal, in the assay text read “intraperitoneal” for “peroral”; summary of the method: as §2
[35] = test system: A-431; test: Difference in days for treated (T) and control (C) A431 tumor fragments to reach 750 mg in mice at 25 mg/kg peroral dose, administration days 7-21; assay type: functional; details: route oral
[36] = test system: SK-OV-3; test: Weight change in SKOV-3 tumor bearing mice at 25 mg/kg ip dose, days 10-14,17-21,24-28 administration; assay type: functional; details: route intraperitoneal
[37] = test system: A-431; test: Net reduction in A431 tumor burden between the first and last treatments in mice at 12 mg/kg ip dose, days 7-21 administration; assay type: functional; details: route intraperitoneal; summary of the method: as §3
[38] = test system: A-431; test: Net reduction in A431 tumor burden between the first and last treatments in mice at 25 mg/kg ip dose, administration days 13-26; assay type: functional; details: route intraperitoneal; summary of the method: as §3
[39] = test system: MCF7; test: Weight change in MCF-7 tumor bearing mice at 25 mg/kg ip dose, days 1-15 administration; assay type: functional
[40] = test system: A-431; test: Weight change in A431 tumor bearing mice at 12 mg/kg ip dose, days 7-21 administration; assay type: functional; details: route intraperitoneal
[41] = test system: A-431; test: WWeight change in A431 tumor bearing mice at 25 mg/kg ip dose, days 13-26 administration; assay type: functional; details: route intraperitoneal
[42] = test system: Mus musculus; test: Weight change of EGFR tumor bearing mice at 400 mg/kg peroral dose, days 1-15 administration; assay type: functional; details: route oral
[43] = test system: Mus musculus; test: Weight change of EGFR tumor bearing mice at 25 mg/kg ip dose, days 1-15 administration; assay type: functional; details: route intraperitoneal

T1 sequence (P00533 whole entry): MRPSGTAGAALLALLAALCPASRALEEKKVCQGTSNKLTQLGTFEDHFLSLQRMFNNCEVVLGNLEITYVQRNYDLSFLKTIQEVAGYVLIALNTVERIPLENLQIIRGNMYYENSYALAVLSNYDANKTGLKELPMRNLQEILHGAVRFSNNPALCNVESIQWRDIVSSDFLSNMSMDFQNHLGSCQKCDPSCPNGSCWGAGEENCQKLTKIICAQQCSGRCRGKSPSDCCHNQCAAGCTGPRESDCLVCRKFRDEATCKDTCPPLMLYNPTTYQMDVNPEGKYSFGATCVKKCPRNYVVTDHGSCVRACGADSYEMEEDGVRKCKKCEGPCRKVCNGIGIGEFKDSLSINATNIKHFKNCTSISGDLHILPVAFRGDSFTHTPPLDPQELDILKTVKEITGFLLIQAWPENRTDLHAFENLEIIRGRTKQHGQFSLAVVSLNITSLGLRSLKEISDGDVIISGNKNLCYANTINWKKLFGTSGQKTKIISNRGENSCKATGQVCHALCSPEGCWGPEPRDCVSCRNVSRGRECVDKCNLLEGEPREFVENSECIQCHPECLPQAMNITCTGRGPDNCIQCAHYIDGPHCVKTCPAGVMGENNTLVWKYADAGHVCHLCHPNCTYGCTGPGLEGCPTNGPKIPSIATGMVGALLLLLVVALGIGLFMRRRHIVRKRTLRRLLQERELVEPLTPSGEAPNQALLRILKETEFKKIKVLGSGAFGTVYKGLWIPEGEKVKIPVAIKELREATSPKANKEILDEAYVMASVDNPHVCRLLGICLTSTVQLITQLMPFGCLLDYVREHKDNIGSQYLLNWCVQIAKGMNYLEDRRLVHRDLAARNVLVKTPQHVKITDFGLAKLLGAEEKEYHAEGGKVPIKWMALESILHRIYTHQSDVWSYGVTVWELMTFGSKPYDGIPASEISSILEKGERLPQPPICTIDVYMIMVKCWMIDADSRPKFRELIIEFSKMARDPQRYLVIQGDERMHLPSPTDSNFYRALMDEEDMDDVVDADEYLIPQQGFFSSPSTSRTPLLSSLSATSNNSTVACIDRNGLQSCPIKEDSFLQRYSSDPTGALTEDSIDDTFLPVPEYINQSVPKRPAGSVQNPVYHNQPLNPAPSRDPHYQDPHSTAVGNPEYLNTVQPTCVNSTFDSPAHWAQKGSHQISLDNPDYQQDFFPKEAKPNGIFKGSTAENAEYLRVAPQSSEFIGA
Insulin receptor, sequence (P06213 28-758 limits assumed): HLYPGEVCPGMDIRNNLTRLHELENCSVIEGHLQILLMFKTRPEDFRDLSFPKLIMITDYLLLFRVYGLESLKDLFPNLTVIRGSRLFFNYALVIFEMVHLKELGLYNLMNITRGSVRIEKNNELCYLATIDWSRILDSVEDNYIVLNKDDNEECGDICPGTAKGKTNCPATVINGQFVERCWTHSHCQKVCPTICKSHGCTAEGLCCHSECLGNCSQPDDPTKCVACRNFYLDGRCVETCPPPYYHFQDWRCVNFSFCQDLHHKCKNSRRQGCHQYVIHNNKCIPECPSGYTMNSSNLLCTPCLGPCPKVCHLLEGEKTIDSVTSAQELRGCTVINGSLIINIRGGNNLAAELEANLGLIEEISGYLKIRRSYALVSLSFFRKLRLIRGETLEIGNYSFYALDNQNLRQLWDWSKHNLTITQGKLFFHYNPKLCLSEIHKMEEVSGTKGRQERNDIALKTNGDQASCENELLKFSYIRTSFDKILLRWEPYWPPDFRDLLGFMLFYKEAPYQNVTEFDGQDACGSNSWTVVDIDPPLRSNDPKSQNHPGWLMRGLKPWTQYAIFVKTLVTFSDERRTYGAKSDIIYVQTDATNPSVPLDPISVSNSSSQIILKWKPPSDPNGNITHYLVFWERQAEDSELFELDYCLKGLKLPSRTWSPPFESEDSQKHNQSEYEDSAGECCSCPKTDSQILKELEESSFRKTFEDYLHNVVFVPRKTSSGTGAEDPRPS
Insulin receptor, sequence (P06213 763-1382 limits assumed): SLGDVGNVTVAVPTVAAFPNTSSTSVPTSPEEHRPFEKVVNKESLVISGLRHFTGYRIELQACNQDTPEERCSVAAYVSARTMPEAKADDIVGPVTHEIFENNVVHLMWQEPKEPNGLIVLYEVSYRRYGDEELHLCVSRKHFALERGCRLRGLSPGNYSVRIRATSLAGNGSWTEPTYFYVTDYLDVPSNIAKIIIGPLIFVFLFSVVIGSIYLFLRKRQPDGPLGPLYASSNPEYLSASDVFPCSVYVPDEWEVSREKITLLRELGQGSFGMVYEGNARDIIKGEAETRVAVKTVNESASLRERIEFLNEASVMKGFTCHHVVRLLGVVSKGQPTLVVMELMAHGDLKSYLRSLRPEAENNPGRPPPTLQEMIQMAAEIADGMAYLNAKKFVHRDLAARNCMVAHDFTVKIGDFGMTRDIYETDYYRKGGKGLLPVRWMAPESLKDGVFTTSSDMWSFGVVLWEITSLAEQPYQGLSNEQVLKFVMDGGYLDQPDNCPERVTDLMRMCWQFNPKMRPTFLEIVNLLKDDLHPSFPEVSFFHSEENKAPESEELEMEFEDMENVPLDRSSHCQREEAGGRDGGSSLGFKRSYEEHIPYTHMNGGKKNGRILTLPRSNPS
Receptor tyrosine-protein kinase erbB-2, sequence (P04626 whole entry, the tested form may be a part): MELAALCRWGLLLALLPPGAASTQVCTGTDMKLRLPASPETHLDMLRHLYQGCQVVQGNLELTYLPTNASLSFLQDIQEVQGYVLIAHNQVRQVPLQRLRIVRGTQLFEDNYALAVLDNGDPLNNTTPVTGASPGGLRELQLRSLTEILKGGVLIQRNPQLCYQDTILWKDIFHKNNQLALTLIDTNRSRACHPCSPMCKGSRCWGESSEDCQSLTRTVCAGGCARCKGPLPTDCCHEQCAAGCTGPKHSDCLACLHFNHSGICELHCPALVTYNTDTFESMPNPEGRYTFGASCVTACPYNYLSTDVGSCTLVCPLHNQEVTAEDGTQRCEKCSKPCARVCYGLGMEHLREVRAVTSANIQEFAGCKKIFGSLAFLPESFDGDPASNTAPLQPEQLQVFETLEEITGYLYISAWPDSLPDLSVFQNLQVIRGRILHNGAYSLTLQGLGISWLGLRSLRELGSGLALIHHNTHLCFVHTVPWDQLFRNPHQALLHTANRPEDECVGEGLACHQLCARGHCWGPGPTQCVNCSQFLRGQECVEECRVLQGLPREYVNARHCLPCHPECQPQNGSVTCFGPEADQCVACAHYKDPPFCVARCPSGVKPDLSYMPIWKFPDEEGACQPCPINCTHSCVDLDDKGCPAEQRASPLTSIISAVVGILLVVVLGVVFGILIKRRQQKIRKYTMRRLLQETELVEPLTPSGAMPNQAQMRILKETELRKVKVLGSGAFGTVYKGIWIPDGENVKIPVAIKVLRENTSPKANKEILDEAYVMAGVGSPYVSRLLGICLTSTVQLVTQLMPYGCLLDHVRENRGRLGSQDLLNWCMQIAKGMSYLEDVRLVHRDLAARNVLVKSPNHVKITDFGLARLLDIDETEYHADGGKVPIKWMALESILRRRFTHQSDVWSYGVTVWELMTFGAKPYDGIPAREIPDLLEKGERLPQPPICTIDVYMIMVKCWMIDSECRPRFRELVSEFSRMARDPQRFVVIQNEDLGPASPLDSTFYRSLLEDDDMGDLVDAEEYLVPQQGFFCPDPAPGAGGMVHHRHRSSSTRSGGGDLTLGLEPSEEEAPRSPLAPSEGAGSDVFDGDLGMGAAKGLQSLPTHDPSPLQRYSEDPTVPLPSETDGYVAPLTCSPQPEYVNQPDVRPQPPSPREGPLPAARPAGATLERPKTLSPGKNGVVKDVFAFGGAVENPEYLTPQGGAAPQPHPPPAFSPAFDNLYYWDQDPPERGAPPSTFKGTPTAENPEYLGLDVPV
Proto-oncogene tyrosine-protein kinase Src, sequence (P12931 2-536 limits assumed): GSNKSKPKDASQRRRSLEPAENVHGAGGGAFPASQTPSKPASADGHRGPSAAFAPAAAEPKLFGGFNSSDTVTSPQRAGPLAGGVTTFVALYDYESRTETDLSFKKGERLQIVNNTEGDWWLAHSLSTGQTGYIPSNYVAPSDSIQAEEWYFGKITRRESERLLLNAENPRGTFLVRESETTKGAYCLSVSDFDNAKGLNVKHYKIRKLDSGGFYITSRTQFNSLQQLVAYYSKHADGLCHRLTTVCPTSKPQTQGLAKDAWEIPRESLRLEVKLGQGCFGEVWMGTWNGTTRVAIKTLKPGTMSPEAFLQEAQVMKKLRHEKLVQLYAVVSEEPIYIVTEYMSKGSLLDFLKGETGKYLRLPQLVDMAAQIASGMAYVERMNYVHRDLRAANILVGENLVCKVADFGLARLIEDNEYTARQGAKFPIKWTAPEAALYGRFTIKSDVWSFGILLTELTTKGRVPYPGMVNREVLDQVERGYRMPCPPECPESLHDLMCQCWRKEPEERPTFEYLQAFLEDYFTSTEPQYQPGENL

CN(C)CCNc1cc2c(Nc3cccc(Br)c3)ncnc2cn1
pIC50 [1]: 7.37 | pIC50 [2]: 7.37 | S ([3]; buffer): > 48 mM | pIC50 [4]: 8.96 | pIC50 [5]: 8.96 | IC50 [6]: > 50 µM | pIC50 [7]: < 4.30 | pIC50 [8]: 6.42 | T-C [9]: 1.1 days | T-C [10]: 3.3 days | T/C [11]: 66% | T/C [12]: 47% | T/C [13]: 43% | Net cell kill [14]: -1.3 log10 | Net cell kill [15]: -1 log10 | Net cell kill [16]: -0.5 log10 | Weight change [17]: -1.4 g | Weight change [18]: Weight gain | pIC50 [19]: < 4.30 | pIC50 [20]: < 4.30 | Weight change [21]: -1.1 g | T-C [22]: 4.7 days

Brc1cccc(Nc2ncnc3cnc(NCCN4CCOCC4)cc23)c1
pIC50 [1]: 8.10 | pIC50 [2]: 8.10 | solubility ([3]; water, read-out: S): 10 mM (≈ 4290 µg/mL) | pIC50 [4]: 9.15 | pIC50 [23]: 9.19 | IC50 [6]: > 50 µM | pIC50 [7]: < 4.30 | pIC50 [8]: 6.66 | T-C [24]: 0 days | T-C [10]: 1.2 days | T-C [25]: 2.8 days | T-C [26]: 11.7 days | T/C [27]: 93% | T/C [28]: 98% | T/C [13]: 77% | T/C [29]: 15% | T/C [30]: 34% | T/C [31]: 100% | Net cell kill [15]: -1.2 log10 | Net cell kill [32]: -1.1 log10 | Net cell kill [33]: -0.1 log10 | T-C [34]: 1.9 days | T-C [35]: 2.1 days | Weight change [36]: -2.1 g | Net cell kill [37]: -0.7 log10 | Net cell kill [38]: -0.3 log10 | Weight change [39]: Weight gain | Weight change [40]: -0.2 g | Weight change [41]: -1.1 g | Weight change [42]: -2 g | Weight change [43]: -1.3 g | pIC50 [19]: < 4.30 | pIC50 [20]: < 4.30
